Measurements: ChEMBL document CHEMBL1128446, “Pyrazinoic acid esters with broad spectrum in vitro antimycobacterial activity” (1995)
≈ marks a conversion by molar mass, not a printed value.

Key:
Format in all cases: functional
[1] = test system: Mycobacterium tuberculosis; assay: Minimum Inhibitory Concentration for PZA resistant forms against Mycobacterium tuberculosis ATCC 35828
Summary of the method: (§1)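 Broth macrodilution in tubes of modified Middlebrook 7H10 broth (agar and malachite green omitted) with 10% OADC and 0.05% Tween 80 at pH 5.8. Cultures were grown 3 days at 37 °C on a rotary shaker, then diluted with 7H10 broth to 1 Klett unit/mL. Stocks were made in water or DMSO and filter-sterilised; 2-fold serial dilutions were tested. Tubes shaken 7–10 days at 37 °C, with a drug-free control. MIC = lowest concentration (μg/mL) with no visible turbidity.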

[2] = test system: Mycobacterium tuberculosis; assay: Minimum Inhibitory Concentration against Mycobacterium tuberculosis ATCC 35828 PZA resistant form; summary of the method: as §1
[3] = test system: Mycobacterium tuberculosis; assay: Minimum Inhibitory Concentration against Mycobacterium tuberculosis ATCC 35828 for PZA resistant form; summary of the method: as §1

Structure (SMILES) | MIC [1] [mg/L] | MIC [2] [mg/L] | other results
CCCCCC(C)(CCCC)OC(=O)c1cnc(Cl)cn1 (centres undefined) | 16 (≈ 51.1 µM) | – | –
COC(=O)c1cnc(F)cn1 | 8 (≈ 51.2 µM) | – | –
CCCCCCOC(=O)c1cnc(F)cn1 | 8 (≈ 35.4 µM) | – | –
CCCCCCCCCC(C)(C)OC(=O)c1cnc(Cl)cn1 | 16 (≈ 48.9 µM) | – | –
O=C(OCCc1ccccc1)c1cnc(Cl)cn1 | 4 (≈ 15.2 µM) | – | –
CCCCOC(=O)c1cnc(Cl)cn1 | – | 0.5 (≈ 2.33 µM) | –
CC(C)COC(=O)c1cnccn1 | – | 64 (≈ 355 µM) | –
CCCCCCCCCOC(=O)c1cnc(C)cn1 | 2 (≈ 7.57 µM) | – | –
Cc1ccc(C(C)OC(=O)c2cnc(Cl)cn2)cc1 (centres undefined) | 2 (≈ 7.23 µM) | – | –
O=C(OCCc1ccc(Cl)cc1)c1cnc(Cl)cn1 | 32 (≈ 108 µM) | – | –
Cc1cc(C(C)(C)C)c(OC(=O)c2cnccn2)c(C(C)(C)C)c1 | – | 128 (≈ 392 µM) | –
COC(=O)c1cnc(C)cn1 | > 16 | – | –
CC(OC(=O)c1cnc(Cl)cn1)c1ccc(Br)cc1 (centres undefined) | 16 (≈ 46.8 µM) | – | –
O=C(Oc1c(Br)cc(Br)cc1Br)c1cnccn1 | – | 32 (≈ 73.2 µM) | –
Cc1cnc(C(=O)O)cn1 | – | > 64 | –
O=C(OCc1ccccc1)c1cnc(Cl)cn1 | – | 1 (≈ 4.02 µM) | –
CCCCCCCCOC(=O)c1cnc(Cl)cn1 | – | < 0.03 | –
NC(=O)c1cnccn1 [PYRAZINAMIDE] | – | 2050 (≈ 16600 µM) | –
CCCCCCCCC(C)OC(=O)c1cnc(Cl)cn1 (centres undefined) | – | < 0.03 | –
CC(C)(C)C(OC(=O)c1cnc(Cl)cn1)c1ccccc1 (centres undefined) | 16 (≈ 52.5 µM) | – | –
CCCCCCC(C)(CCCCCC)OC(=O)c1cnc(Cl)cn1 | 0.5 (≈ 1.41 µM) | – | –
CCCCCCCCCCOC(=O)c1cnc(Cl)cn1 | – | 0.5 (≈ 1.67 µM) | –
CCCCCCC(C)(C)OC(=O)c1cnc(Cl)cn1 | 0.25 (≈ 0.878 µM) | – | –

Structure (SMILES) | MIC [1] [mg/L] | MIC [2] [mg/L] | other results
CCCCC(OC(=O)c1cnc(Cl)cn1)c1ccccc1 (centres undefined) | 8 (≈ 26.2 µM) | – | –
CCCCCCCCCCCOC(=O)c1cnc(Cl)cn1 | – | 0.5 (≈ 1.6 µM) | –
CCCCCC(CC)OC(=O)c1cnc(Cl)cn1 (centres undefined) | – | – | MIC [3]: 1 mg/L (≈ 3.69 µM)
CC(C)(C)OC(=O)c1cnc(Cl)cn1 | – | 0.5 (≈ 2.33 µM) | –
CCCCCCCOC(=O)c1cnc(C)cn1 | 1 (≈ 4.23 µM) | – | –
CCCCCCC(C)(CCCCC)OC(=O)c1cnc(Cl)cn1 (centres undefined) | 16 (≈ 46.9 µM) | – | –
O=C(OCc1ccc(Br)cc1)c1cnc(Cl)cn1 | > 16 | – | –
CCCCCCCCCCCC(C)OC(=O)c1cnc(Cl)cn1 (centres undefined) | – | 0.5 (≈ 1.47 µM) | –
CCCCCCCC(C)(CCCC)OC(=O)c1cnc(Cl)cn1 (centres undefined) | 16 (≈ 46.9 µM) | – | –
CCCCCCCCCCC(OC(=O)c1cnc(Cl)cn1)C(C)(C)C (centres undefined) | 16 (≈ 43.4 µM) | – | –
CCCCCCCOC(=O)c1cnc(Cl)cn1 | – | < 0.03 | –
CCCCCCCC(OC(=O)c1cnc(Cl)cn1)C(C)(C)C (centres undefined) | 2 (≈ 6.12 µM) | – | –
CC(C)COC(=O)c1cnc(Cl)cn1 | – | 2 (≈ 9.32 µM) | –
O=C(OCc1ccccc1)c1cnccn1 | – | 2 (≈ 9.34 µM) | –
CCCCCCC(C)(CCCC)OC(=O)c1cnc(Cl)cn1 (centres undefined) | 16 (≈ 48.9 µM) | – | –
CCOC(=O)c1cnc(Cl)cn1 | – | > 16 | –
O=C(O)c1cnc(Cl)cn1 | – | 64 (≈ 404 µM) | –
CCCCCCCC(C)(CCCCC)OC(=O)c1cnc(Cl)cn1 (centres undefined) | 8 (≈ 22.5 µM) | – | –
CCCOC(=O)c1cnc(C)cn1 | 1 (≈ 5.55 µM) | – | –
O=C(OC(c1ccccc1)c1ccccc1)c1cnc(Cl)cn1 | 16 (≈ 49.3 µM) | – | –
CCCCCCCCC(C)(C)OC(=O)c1cnc(Cl)cn1 | 0.25 (≈ 0.799 µM) | – | –
CCCCCCCCCCOC(=O)c1cnc(F)cn1 | 4 (≈ 14.2 µM) | – | –
CCCCCCCCC(C)(CCCC)OC(=O)c1cnc(Cl)cn1 (centres undefined) | 8 (≈ 22.5 µM) | – | –

Structure (SMILES) | MIC [1] [mg/L] | MIC [2] [mg/L] | other results
CCCCCCC(C)OC(=O)c1cnc(Cl)cn1 (centres undefined) | – | 0.5 (≈ 1.85 µM) | –
CCCCCOC(=O)c1cnc(Cl)cn1 | – | 0.12 (≈ 0.525 µM) | –
CCC(C)(CC)OC(=O)c1cnc(Cl)cn1 | 4 (≈ 16.5 µM) | – | –
CCCCCCCCC(CC)OC(=O)c1cnc(Cl)cn1 (centres undefined) | 0.25 (≈ 0.799 µM) | – | –
CCCCCCCC(OC(=O)c1cnc(Cl)cn1)C(C)C (centres undefined) | 2 (≈ 6.39 µM) | – | –
CCCCCCCCCCOC(=O)c1cnccn1 | – | 0.25 (≈ 0.946 µM) | –
O=C(Oc1ccc(F)cc1)c1cnccn1 | – | 16 (≈ 73.3 µM) | –
CCCOC(=O)c1cnc(Cl)cn1 | – | 0.25 (≈ 1.25 µM) | –
CCCCCCCCCC(C)OC(=O)c1cnc(Cl)cn1 (centres undefined) | – | 1 (≈ 3.2 µM) | –
CCCCCCCCCCCCCCCOC(=O)c1cnccn1 | – | 1 (≈ 2.99 µM) | –
CC(C)(OC(=O)c1cnc(Cl)cn1)c1ccccc1 | > 16 | – | –
O=C(O)c1cnccn1 [PYRAZINOIC ACID] | – | 32 (≈ 258 µM) | –
C=CCOC(=O)c1cnc(Cl)cn1 | – | 2 (≈ 10.1 µM) | –
CCCCCC(C)OC(=O)c1cnc(Cl)cn1 (centres undefined) | – | 0.06 (≈ 0.234 µM) | –
CCCCCCCC(C)OC(=O)c1cnc(Cl)cn1 (centres undefined) | – | 2 (≈ 7.02 µM) | –
O=C(Oc1cccc2ccccc12)c1cnccn1 | – | 8 (≈ 32 µM) | –
CCCCCCC(C)OC(=O)c1cnc(F)cn1 (centres undefined) | 4 (≈ 15.7 µM) | – | –
CCCCCCOC(=O)c1cnc(Cl)cn1 | – | 0.5 (≈ 2.06 µM) | –
CCCCCC(CC)OC(=O)c1cnc(C)cn1 (centres undefined) | – | 1 (≈ 3.99 µM) | –
CCCCCCCCCOC(=O)c1cnc(Cl)cn1 | – | < 0.03 | –
COC(=O)c1cnc(Cl)cn1 | – | 16 (≈ 92.7 µM) | –
CCCCCC(C)(CCCCC)OC(=O)c1cnc(Cl)cn1 | 16 (≈ 48.9 µM) | – | –
COC(=O)c1cnccn1 | – | 64 (≈ 463 µM) | –
